Bioassay records (PubChem BioAssay)
CDK5 inh = inhibitors of human CDK5/p35 kinase. AID 488839. inhibition, % at 10 µM. 330,000 tested, 0.01% active. Recombinant CDK5/p35, ADP-Glo luminescence, 60 min;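 active = highest replicate inhibition of at least 50% and at least 75% of replicates reaching 50%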;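 note: plate controls were DMSO neutral control for no effect and GW8510 at 10 µM for full effect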
Env fusion inh = blocks HIV Env-driven cell-cell fusion | AID 651610 | inhibition, % at 12.3 µM | 360,000 tested, 1.1% active | HeLa-JRFL Env/CEM21 cell fusion, luciferase;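 active = mean replicate inhibition score of at least 50 and every replicate individually at or above 50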;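 note: 0% = plate neutral controls and 100% = maraviroc near 300 nM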
INS-1E GSIS act = GLuc luminescence reporter in INS-1E cells, primary screen for activators of glucose-dependent secretion of insulin; activation, % at 16.6 µM; 370,000 tested, 0.61% active; AID 743287; INS-1E GLuc reporter insulin secretion, 2-3 h;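 active = lowest replicate activation of at least 40%, so every replicate reaches that level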;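 note: 0% = median of neutral control wells and 100% = median of IBMX positive control wells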
GSK3beta inhib = human GSK3beta kinase inhibition. P49841. activity score (negative = inhibition), % at 10 µM. GST-GSK3beta kinase, ADP-Glo luminescence, 60 min; active compounds read low. 300,000 tested, 0.038% active. AID 2097;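 active = more than half of replicate wells score below -50%, meaning over 50% inhibition versus plate controls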;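 note: 0% = median DMSO wells and -100% = median GW8510 positive control wells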
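Test system – GST-tagged human GSK3beta kinase, cell-free · Incubation – 60 min enzyme reaction, room temperature · Signal – ADP-Glo luminescence · Also added – peptide substrate and ATP at 25 µM · Controls – DMSO neutral wells and GW8510 at 20 µM as positive · Buffer or medium – Tris/MgCl2 kinase buffer · Measure – Luminescence-derived activity versus plate DMSO and GW8510 wells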
GSK3 alpha inh = blocks human GSK-3 alpha kinase; P49840; ADP-Glo luminescence, 60 min; inhibition, % at 10 µM; 320,000 tested, 0.1% active; AID 2650;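 active = more than half of replicates show inhibition above 20%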;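 note: GST-tagged GSK-3 alpha with peptide substrate and 25 µM ATP; 0% = DMSO neutral wells and 100% = GW8510 positive control wells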
STK33 kinase inh = blocks human STK33 kinase activity. AID 2661. inhibition, % at 10 µM. 320,000 tested, 0.073% active. Q9BYT3. purified STK33, MBP phosphorylation, ADP-Glo luminescence;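 active = inhibition at or above 25%, using the most active replicate where run in duplicate; inactive = inhibition below 25%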
Target sequence (Q9BYT3 whole entry, looked up): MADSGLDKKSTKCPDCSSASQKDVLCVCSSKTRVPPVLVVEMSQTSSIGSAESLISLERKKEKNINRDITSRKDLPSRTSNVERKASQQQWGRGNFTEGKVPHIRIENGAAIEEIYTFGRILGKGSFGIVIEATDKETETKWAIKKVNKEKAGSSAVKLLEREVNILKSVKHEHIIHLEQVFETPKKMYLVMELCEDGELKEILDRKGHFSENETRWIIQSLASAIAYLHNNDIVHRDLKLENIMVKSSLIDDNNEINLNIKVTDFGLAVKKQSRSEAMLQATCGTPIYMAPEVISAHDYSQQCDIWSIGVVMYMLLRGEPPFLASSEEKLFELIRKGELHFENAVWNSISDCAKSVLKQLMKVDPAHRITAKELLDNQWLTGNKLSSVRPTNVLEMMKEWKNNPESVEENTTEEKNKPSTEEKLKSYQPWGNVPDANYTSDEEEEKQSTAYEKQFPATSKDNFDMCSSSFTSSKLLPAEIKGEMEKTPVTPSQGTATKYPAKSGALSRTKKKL
Starred values were filed as active, the others as inactive; nt = no result given; ! = a repeat was not active; [ ] = another dose, or the depositor's remark. Only some compounds are listed: those with a hit (about 1.4% of all), similar ones and a draw of the others.

SMILES	CDK5 inh	Env fusion inh	INS-1E GSIS act	GSK3beta inhib	GSK3 alpha inh	STK33 kinase inh
CCCCOc1ccc(Nc2cc(Cl)ccc2C(=O)O)cn1	0.7	62.8*	-32.1	4.6	-3.2	0.4
CCCCCCCCCCOC(=O)Cn1c(COc2ccc(Cl)cc2)[n+](C)c2ccccc21	1.3	23.9	206.6*	-15.0	32.2	31.7*
COC(=O)[C@]12C[C@H](CC(=O)NCc3cccc4ccccc34)C(=O)N(CCC3=CCCCC3)C1=C[C@H](C(C)(C)C)O[C@@H]2C	nt	86.9*	-7.7	nt	nt	nt
Cc1ccc(S(=O)(=O)Nc2ccccc2C(=O)Nc2nc(-c3ccc(F)cc3)cs2)cc1	-2.0	56.0*	-10.8	0.5	nt	nt
Oc1ccc(C[C@H]2CN([C@@H](Cc3ccccc3)CN3CCCC3CN3C(=S)NC[C@@H]3Cc3ccccc3)C(=S)N2CC2CCCCC2)cc1 (some centres not stated)	nt	-6.4	-11.3	nt	nt	nt
COc1ccc(C2=NS(=O)(=O)N(C)C(C(=O)N3CCCCC3C)=C2)cc1 (configuration not stated)	1.2	60.1*	-5.9	0.2	-1.5	1.4
Cc1ccc(NC(=O)CSc2nc(=O)n(CCCN(C)C)c3c2CCC3)c(C)c1	-0.2	-9.6	0.5	-3.1	-3.6	-0.8
O=C(Cn1c(COc2ccccc2)nc2ccccc21)Nc1cc(Cl)ccc1Cl	1.6	-21.0	nt	0.8	-4.9	0.8
Cc1ccc(S(=O)(=O)N2C[C@@H]3N[C@H](C2)C3c2ccc(/C=C/c3ccccc3)cc2)cc1 (some centres not stated)	nt	nt	502.3*!	nt	nt	nt
COC(=O)n1c(=O)oc2ccc(S(=O)(=O)N3CCCCC3)cc21	0.0	-6.0	1.8	-0.8	-4.9	0.9
Cc1ccc(C2C3=C(CC(C)(C)CC3=O)Nc3[nH]c(=S)[nH]c(=O)c32)cc1 (configuration not stated)	1.5	-45.1	nt	-1.6	nt	-0.5
C[C@H]1CCCCO[C@H](CN(C)Cc2ccc(C(F)(F)F)cc2)[C@@H](C)CN([C@@H](C)CO)C(=O)c2cc(NC(=O)Nc3ccc4c(c3)OCO4)ccc2O1	nt	59.9*[16.7 µM]	-10.1	nt	nt	nt
COc1ccc2nc3c(cc2c1)c(NC(=O)CC(C)C)nn3CC(C)C	42.1	-60.3	21.4	-73.3*	26.1	-1.0
COc1ccc(Cl)cc1NC(=O)c1cc(-c2ccccc2O)n[nH]1	0.3	-1.7	5.1	-2.6	-4.4	-1.1
CCCCCc1c(-c2ccccc2OC)ncn1CCc1ccccc1OC	nt	69.4*	9.5	nt	nt	nt
O=C(NC[C@@H]1CC[C@H]2[C@H](CN2Cc2cc(-c3ccccc3)on2)O1)c1ccc2c(c1)OCO2	nt	58.5*[16.7 µM]	nt	nt	nt	nt
COc1ccc(CCNC(=O)COC(=O)c2cccn2C)cc1	-1.8	78.5*	19.0	nt	nt	nt
COCC#Cc1cnc2c(c1)C(=O)N([C@H](C)CO)C[C@H](C)[C@H](CN(C)S(=O)(=O)c1cn(C)cn1)O2	nt	-0.7[16.7 µM]	16.9	nt	nt	nt
C[C@H]1CCCCO[C@@H](CN(C)Cc2ccc(C(F)(F)F)cc2)[C@@H](C)CN([C@@H](C)CO)C(=O)c2cc(NC(=O)Nc3ccc4c(c3)OCO4)ccc2O1	nt	85.6*[16.7 µM]	1.2	nt	nt	nt
O=C(CC1C(=O)NCCN1Cc1cccc(F)c1)NC1CCCCC1 (configuration not stated)	1.2	90.9*	nt	-0.2	-3.1	-0.9
COc1cccc(C(C(=O)NCc2ccccc2)N2CCN(C(=O)C3CCCO3)CC2)c1OC (configuration not stated)	nt	-12.2	43.0*	nt	nt	nt
CCCC(O)(CCC)C(=O)NN1CCCCC1	-1.8	nt	10.4	2.6	-1.8	0.0
CCNc1ccc(C(=O)OCC(=O)NC(=O)NCC(C)C)cc1[N+](=O)[O-]	2.1	10.7	-1.0	3.1	-0.7	-4.5
C[C@@H]1CN([C@H](C)CO)C(=O)Cc2cc(NC(=O)Cc3cn(C)c4ccccc34)ccc2O[C@H]1CN(C)Cc1ccc2c(c1)OCO2	nt	-8.3[16.7 µM]	-9.4	nt	nt	nt
Cc1noc(C)c1S(=O)(=O)N(C)C[C@H]1Oc2ccc(NC(=O)Nc3ccc(F)cc3)cc2CC(=O)N([C@@H](C)CO)C[C@H]1C	nt	45.8[16.7 µM]	-17.4	nt	nt	nt
SMILES	CDK5 inh	Env fusion inh	INS-1E GSIS act	GSK3beta inhib	GSK3 alpha inh	STK33 kinase inh
C=CCC[C@@H](Cc1ccc(F)cc1)C(=O)OC[C@@H](NC(=O)[C@H](CC=C)CC(=O)NCCO)C(C)(C)C	-1.2	101.8*	-13.9	nt	-3.8	-2.5
O=S1(=O)CCO[C@H]2Cc3ccccc3[C@H]2N1Cc1cccc(C(F)(F)F)c1	-1.6	66.3*	-10.5	2.0	-2.8	-0.5
CCC[C@@H](CNC)NC[C@H](Cc1ccccc1)NCCCCc1ccccc1	-0.1	-24.9	-7.0	-2.7	3.2	-0.9
O=C(c1ccc(Cl)c(S(=O)(=O)N2CCCCCC2)c1)N1CCN(c2ccccn2)CC1	-1.7	63.2*	-17.0	0.9	-0.6	-0.2
O=C(C[C@@H]1CC[C@@H]2[C@H](COC[C@H](O)CN2Cc2nccs2)O1)NCc1ccccc1F	nt	nt	4.8	nt	nt	nt
COc1ccccc1CNC(=O)C[C@@H]1CC[C@@H]2[C@H](COC[C@@H](O)CN2C(=O)Nc2ccc(F)cc2)O1	nt	13.4[16.7 µM]	-15.1	nt	nt	nt
O=S(=O)(c1ccc(NCCCO)nc1)N1CCOCC1	-0.2	9.0	48.8*	nt	nt	nt
